For 36 sequences, folding enthalpy and Tm results are on record in the array DNA melting data of Ke et al. (doi:10.1101/2024.01.08.574731).

A short description of data set [1]: folding enthalpy; higher = less favourable; fluorescence melt of hairpins on a sequencing array, two-state fit. To be noted: sodium 0.088 M. The method in brief:
(§1)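 Two-state fits, bootstrapped, provided melting temperature and folding enthalpy from Cy3 fluorescence normalised to pre-quench Cy3 and to control constructs. Library hairpins with annealed Cy3 and quencher oligos were imaged on a sequenced MiSeq flow cell in 50 mM Na-HEPES pH 8.0, 25 mM NaCl, at 2.5 °C intervals up to 60 °C. Four replicates were combined with inverse-variance weighting. A 9.35 °C upward shift was applied to fitted temperatures to match UV melts.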

The nature of data set [2]: melting temperature; fluorescence melt of hairpins on a sequencing array, two-state fit, raised by 9.35 °C to match UV melts. The settings on record: sodium 0.088 M. The method in brief: as §1

For GGCGAGACGAAAGTCGCC (((..(((....)))))), the folding enthalpy in data set [1] was -13.8 kcal/mol. The Tm in data set [2] came to 59.4 °C.
For the sequence GGCGAGGGAAACCTTGCC (((.(((....))).))), the folding enthalpy in data set [1] is -44.4 kcal/mol. Further, in data set [2], the Tm turned out to be 58 °C.
With GGCGCAGGAAACTACGCC ((((.((....)).)))), in data set [1], the folding enthalpy was -39 kcal/mol. In addition, the Tm in data set [2] turned out to be 53.5 °C.
On to GGCGCCGAAAGGCACGCC ((((((....)))..))), for which the folding enthalpy in data set [1] was -15.7 kcal/mol. Further, the Tm in data set [2] was found to be 63.4 °C.
Consider GGCGCGGCGAAAGCCGCC (((..(((....)))))), for which the folding enthalpy in data set [1] was -5.51 kcal/mol. In addition, the Tm in data set [2] came out at 48.6 °C.
GGCGGAACGAAAGTTGCC (((..(((....)))))): in data set [1], the folding enthalpy was -19.5 kcal/mol. In addition, in data set [2], the Tm stood at 47.6 °C.
For GGCGGACCGAAAGGTGCC (((..(((....)))))), in that order: -19.9 kcal/mol and 55.1 °C.
In the same order, the values of GGCGGAGGAAACCCCACC ((.((.(....).)).)) are -20.2 kcal/mol and 29.6 °C.
GGCGGAGGAAACTCCACC ((.((((....)))).)): the folding enthalpy in data set [1] is -33.6 kcal/mol. The Tm in data set [2] turned out to be 48.9 °C.
GGCGGAGGAAACTCCGTC (.(((((....))))).): in data set [1], the folding enthalpy is -25.7 kcal/mol. For the same sequence, the Tm in data set [2] was found to be 61.2 °C.
For GGCGGAGGAAACTCTGCC (((.(((....))).))), the folding enthalpy in data set [1] is -51.1 kcal/mol. The Tm in data set [2] was found to be 57.1 °C.
Regarding GGCGGAGGAAACTTCGCC ((((.((....)).)))), in data set [1], the folding enthalpy was -49.2 kcal/mol. The Tm in data set [2] is 59 °C.
On to GGCGGCACGAAAGTGGCC (((..(((....)))))), for which, in data set [1], the folding enthalpy was -11.6 kcal/mol. Moreover, in data set [2], the Tm was 52 °C.
Consider GGCGGCCCGAAAGGGGCC (((..(((....)))))), for which, in data set [1], the folding enthalpy is -7.67 kcal/mol. In addition, in data set [2], the Tm came to 53.1 °C.
On to GGCGGCGAAAGCCCAGCC ((((((....)))..))), for which, in data set [1], the folding enthalpy was -18.5 kcal/mol. Also, the Tm in data set [2] is 57.8 °C.
For GGCGGGGGAAACCTCGCC ((((.((....)).)))), in that order: -32.4 kcal/mol and 66.1 °C.
For GGCGGTCGAAAGACGCC (((.(((....)))))), in that order: -28.6 kcal/mol and 67.3 °C.
Regarding GGCGGTGCGAAAGCAGCC (((..(((....)))))), in data set [1], the folding enthalpy is -14.8 kcal/mol. For the same sequence, the Tm in data set [2] turned out to be 55.8 °C.
With GGCGGTGGAAACGCTGCC (((.(.(....).).))), in data set [1], the folding enthalpy was -21.9 kcal/mol. Also, the Tm in data set [2] was determined as 54.6 °C.
For GGCGTACGAAAGTAGCC (((.(((....)))))), in that order: -32.6 kcal/mol and 65.5 °C.
For GGCGTAGGAAACTGCGTC (.((.((....)).)).), in that order: -19.5 kcal/mol and 44.1 °C.
In the case of GGCGTCCGAAAGGAGGCC (((.(((....))).))), the folding enthalpy in data set [1] is -27 kcal/mol. For the same sequence, the Tm in data set [2] stood at 69.1 °C.
Take GGCGTCGAAAGACATGCC ((((((....)))..))): in data set [1], the folding enthalpy was -23.1 kcal/mol. In addition, the Tm in data set [2] was found to be 53 °C.
As for GGCGTCGAAAGACCAGCC ((((((....)))..))), the folding enthalpy in data set [1] is -18.6 kcal/mol. For the same sequence, the Tm in data set [2] is 50.9 °C.
Regarding GGCGTCGAAAGACCTGCC ((((((....)))..))), in data set [1], the folding enthalpy is -18.5 kcal/mol. Also, the Tm in data set [2] worked out at 46.6 °C.
On to GGCGTCGAAAGACGTGCC ((((((....)))..))), for which, in data set [1], the folding enthalpy was -12 kcal/mol. The Tm in data set [2] was 51.1 °C.
Take GGCGTCGAAAGACTGGCC ((((((....)))..))): the folding enthalpy in data set [1] is -34.6 kcal/mol. Besides, in data set [2], the Tm worked out at 53.7 °C.
Turning to GGCGTCGGAAACAACGCC (((((.(....).))))), in data set [1], the folding enthalpy is -40.6 kcal/mol. Besides, in data set [2], the Tm came to 55.2 °C.
As for GGCGTCGGAAACGACGTC (.(((((....))))).), the folding enthalpy in data set [1] was -23.4 kcal/mol. For the same sequence, the Tm in data set [2] was 66.2 °C.
As to GGCGTGCCGAAAGGCGCC (((..(((....)))))), the folding enthalpy in data set [1] was -11.5 kcal/mol. Besides, the Tm in data set [2] turned out to be 59.8 °C.
For GGCGTTCGAAAGAATGCC (((.(((....))).))), the folding enthalpy in data set [1] is -56.5 kcal/mol. The Tm in data set [2] came to 62.8 °C.
As to GGCGTTGGAAACAGCGCC ((((.((....)).)))), the folding enthalpy in data set [1] was -52.1 kcal/mol. Besides, in data set [2], the Tm amounted to 60.9 °C.
As for GGCGTTTCGAAAGAAGCC (((..(((....)))))), in data set [1], the folding enthalpy is -23.8 kcal/mol. Moreover, the Tm in data set [2] turned out to be 42.5 °C.
In the same order, the values of GGCTAAGAAATTAGCC ((((((....)))))) are -27 kcal/mol and 53.8 °C.
Consider GGCTACCGAAAGGTGGCC (((.(((....))).))), for which, in data set [1], the folding enthalpy was -35.5 kcal/mol. Also, in data set [2], the Tm was 68.8 °C.
For GGCTACGAAAGTAAAGCC ((((((....)))..))), in that order: -32.5 kcal/mol and 50.5 °C.
